From ChEMBL document CHEMBL1146008, “Design, synthesis, and evaluation of novel biarylpyrimidines: a new class of ligand for unusual nucleic acid structures” (J Med Chem, 2006)

Assays:
MCF7 = assay: Inhibition of human MCF7 cell growth at 100 uM relative to control; format: functional; details: values are per cent of control
Nucleic Acid = assay: Inhibition of telomerase by TRAP assay; format: nucleic-acid assay, Homo sapiens
Outline: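 Human telomerase activity measured with a commercially available telomeric repeat amplification protocol (TRAP) kit. The value is the concentration giving 50% inhibition (telIC50). An internal reference telomerase inhibitor (BSU-1021) was run in the same assay.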

NCI-H460 = assay: Inhibition of human NCI-H460 cell growth at 100 uM relative to control; format: functional; details: values are per cent of control
SF-268 = assay: Inhibition of human SF268 cell growth at 100 uM relative to control; format: functional; details: values are per cent of control

| Compound | IC50 (Nucleic Acid) [µM] | growth, % of control at 100 µM (MCF7) [%] | growth, % of control at 100 µM (NCI-H460) [%] | growth, % of control at 100 µM (SF-268) [%] |
| --- | --- | --- | --- | --- |
| COCCSc1ccc(-c2cc(-c3ccc(SCCOC)cc3)ncn2)cc1 | > 40 | 33 | 94 | 106 |
| c1nc(-c2ccc(SCCN3CCCCC3)cc2)cc(-c2ccc(SCCN3CCCCC3)cc2)n1 | > 40 | 68 | 98 | 79 |
| OCCSc1ccc(-c2cc(-c3ccc(SCCO)cc3)ncn2)cc1 |  | 97 | 99 | 119 |
| CCN(CC)CCSc1ccc(-c2cc(-c3ccc(SCCN(CC)CC)cc3)ncn2)cc1 |  | 83 | 98 | 85 |
| O=C(NCCO)c1ccc(-c2cc(-c3ccc(C(=O)NCCO)cc3)ncn2)cc1 |  | 83 | 104 | 104 |
| c1nc(-c2ccc(SCCN3CCOCC3)cc2)cc(-c2ccc(SCCN3CCOCC3)cc2)n1 |  | 95 | 96 | 102 |

More lines, main results first:

| IC50 (Nucleic Acid) [µM] | Compound | growth, % of control at 100 µM (MCF7) [%] | growth, % of control at 100 µM (NCI-H460) [%] | growth, % of control at 100 µM (SF-268) [%] |
| --- | --- | --- | --- | --- |
| > 40 | CN(C)CCSc1ccc(-c2cc(-c3ccc(SCCN(C)C)cc3)ncn2)cc1 |  |  |  |
| > 40 | CN(C)CCNC(=O)c1ccc(-c2cc(-c3ccc(C(=O)NCCN(C)C)cc3)ncn2)cc1 | 96 | 100 | 108 |
| 10 | CCN(CC)CCNC(=O)c1ccc(-c2cc(-c3ccc(C(=O)NCCN(CC)CC)cc3)ncn2)cc1 |  |  |  |
